Hits are enriched below; roughly 2.9% of the tested compounds scored in any of these assays.
Cneo AK release – causes C. neoformans cell lysis; AID 651654; lysis activity, % at 15 µM; 360,000 tested, 0.2% active; adenylate kinase release luminescence, 4 h; normalised: neutral wells 0, clomiphene wells 100;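 active means mean lysis activity across replicates of at least 80%, whatever share of replicates individually reach that level; inactive means mean lysis activity below 80%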
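Material: C. neoformans cells | Amount: Yeast cell density of 5 × 10^6 cells/mL | Medium: Fresh YPD growth medium | Dosing: Single dose | Times: Static 4 h at 37 °C with compound, 1 h detection | Detection: AK luminescence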
CDK5 p35 inh – blocks human CDK5/p35 kinase activity. inhibition, % at 10 µM. Q00535+Q15078. 330,000 tested, 0.01% active. AID 488839. Recombinant CDK5/p35, ADP-Glo luminescence, 60 min;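 active means highest replicate inhibition of at least 50% and at least 75% of replicates reaching 50%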
Target sequence (Q00535 whole entry, looked up): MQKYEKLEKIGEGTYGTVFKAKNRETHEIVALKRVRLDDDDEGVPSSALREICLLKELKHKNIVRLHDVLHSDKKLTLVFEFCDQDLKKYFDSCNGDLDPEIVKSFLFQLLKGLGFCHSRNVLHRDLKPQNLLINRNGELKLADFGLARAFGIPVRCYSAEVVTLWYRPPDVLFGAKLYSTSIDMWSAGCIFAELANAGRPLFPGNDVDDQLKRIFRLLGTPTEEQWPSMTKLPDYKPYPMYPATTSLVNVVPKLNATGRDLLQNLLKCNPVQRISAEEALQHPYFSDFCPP
Target sequence (Q15078 whole entry, looked up): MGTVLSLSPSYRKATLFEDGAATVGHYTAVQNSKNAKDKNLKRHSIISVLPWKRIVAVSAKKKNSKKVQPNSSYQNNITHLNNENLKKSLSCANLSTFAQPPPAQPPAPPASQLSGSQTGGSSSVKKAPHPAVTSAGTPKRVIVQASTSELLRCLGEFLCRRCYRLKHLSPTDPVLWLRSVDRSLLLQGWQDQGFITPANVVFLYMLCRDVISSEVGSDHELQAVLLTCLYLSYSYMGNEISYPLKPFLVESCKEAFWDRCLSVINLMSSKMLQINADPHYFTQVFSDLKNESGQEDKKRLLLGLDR
dFosB act – enhances mouse delta FosB homodimer DNA binding. P13346. purified delta FosB, TAMRA-CDK5 oligo fluorescence polarization; percent of positive-control signal above neutral wells. activation, % at 25 µM. 340,000 tested, 0.99% active. AID 493131;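 active means mean activation above about 17%, with every replicate also reaching it, limit read from the data, passing the limit was not always enough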
PAX8 inh HTS – inhibitors of PAX8 transcriptional activity in RMG-I cells. RMG-I TPO-luciferase reporter, SteadyGlo, 24 h. inhibition, % at 12.6 µM. 360,000 tested, 1.2% active. AID 652154;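 active means mean replicate inhibition at least 60% with every replicate also reaching 60%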;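 further: luciferase light reporting Pax8 driven TPO promoter activity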
GSIS activator – GLuc luminescence reporter in INS-1E cells, primary screen for activators of glucose-dependent secretion of insulin. activation, % at 16.6 µM. 370,000 tested, 0.61% active. INS-1E GLuc reporter insulin secretion, 2-3 h. AID 743287;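 active means lowest replicate activation of at least 40%, so every replicate reaches that level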
Env fusion inh – blocks HIV Env-driven cell-cell fusion. HeLa-JRFL Env/CEM21 cell fusion, luciferase. inhibition, % at 12.3 µM. 360,000 tested, 1.1% active;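 active means mean replicate inhibition score of at least 50 and every replicate individually at or above 50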
Hits are given with their value; . = inactive; / = no result shown; [ ] = remark or other dose.

SMILES	Cneo AK release	CDK5 p35 inh	dFosB act	PAX8 inh HTS	GSIS activator	Env fusion inh
CC(C)NC(=O)Nc1ccc2c(c1)CC(=O)N([C@@H](C)CO)C[C@H](C)[C@H](CN(C)C(=O)Nc1ccc(F)cc1)O2	.	/	/	.	.	.
CO[C@@H]1CN(C)C(=O)c2cc(NC(C)=O)ccc2OC[C@@H](C)N(CCC(F)(F)F)C[C@@H]1C	.	/	/	.	.	.
Cn1nc(CC(=O)NCc2ccc(C(F)(F)F)cc2)c2ccccc2c1=O	.	.	.	.	/	71
COc1cccc(NC(=O)N[C@H]2CC[C@@H](CC(=O)NCc3ccncn3)O[C@H]2CO)c1	.	/	/	.	.	.
N#Cc1ccc(-c2ccc(C3[C@H]4CNC[C@@H]3N4C(=O)NC3CCCCC3)cc2)cc1 (stereo not given in full)	/	/	/	73	.	/
O=C(CN1CCN(c2ccccn2)CC1)Nc1ccc([N+](=O)[O-])cc1C(=O)Nc1ccccc1F	.	.	.	.	.	59.7
COc1ccc([C@@H]2[C@@H]3C(=O)N(C(C)(C)C)C(=O)[C@@H]3[C@]3(Cc4ccc(Cl)cc4)C(=O)N(c4cccc(Br)c4)C(=O)N23)cc1	.	.	.	.	.	78
O=C([O-])c1ccccc1-[n+]1c(-c2ccccc2)cc(-c2ccccc2)cc1-c1ccccc1	.	.	.	85.2	.	.
CN1c2ccc(-c3ccc(F)cc3)cc2[C@@H]2[C@@H](CCN2S(=O)(=O)c2cccc(F)c2)[C@H]1CO	.	/	/	.	.	/
Cc1cccc(S(=O)(=O)N(C)C[C@@H]2OCc3ccccc3-c3c(n(C)c4ccccc34)C(=O)N([C@H](C)CO)C[C@@H]2C)c1	.	/	/	/	.	/
N=C(N)CCCOc1ccccc1-c1ccccc1	/	.	.	62.6	.	/
CC(C)(CNC(=O)c1cccc(S(=O)(=O)N2CCCCC2)c1)N1CCOCC1	.	/	/	.	/	63.1
O=C(CN1CCOCC1)N1CC[C@@H]2[C@@H](CO)Nc3ccc(-c4ccccc4F)cc3[C@@H]21	101	/	/	.	.	/
CCCN(CCC)CC(O)Cn1cc(/C=C/C(=O)c2ccccc2)c2ccccc21 (stereo not given)	.	.	.	.	.	.
Cc1noc(C)c1NC(=O)N(C)C[C@H]1Oc2ccc(NC(=O)c3ccncc3)cc2C(=O)N([C@@H](C)CO)C[C@H]1C	.	/	/	/	.	/
Cc1cccc(-c2ccc([C@H]3[C@H]4CN(S(=O)(=O)c5cccc(C)c5)CCCCN4[C@H]3CO)cc2)c1	.	/	/	103	.	/
Cc1ccc2nc(C)cc(Nc3ccc4c(c3)OCCO4)c2c1	.	.	31	.	/	.
COc1ccccc1N(CC(=O)Nc1ccc(S(=O)(=O)N2CCOCC2)cc1)S(C)(=O)=O	.	.	.	.	.	.
Cc1ccc(NC(=O)C2=C(c3ccccc3)S(=O)(=O)CCS2(=O)=O)cc1	/	.	.	116	155	.
CSc1nc2nccc(-c3ccc(Cl)cc3)n2n1	.	.	.	/	.	/
O=C(CSc1nc2ccccc2c(=O)[nH]1)Nc1cccc([N+](=O)[O-])c1	.	.	.	.	.	63.1
CCNC(=O)[C@H]1[C@H](CO)[C@H]2Cn3c(ccc(-c4ccc(F)cc4)c3=O)[C@H]2N1Cc1cc(F)ccc1F	.	/	/	/	.	/
COc1cc(/C=C2\SC(=S)N(NS(=O)(=O)c3ccccc3)C2=O)ccc1O	.	.	21	.	.	.
O=[N+]([O-])c1cc(-c2ccccc2)cc([N+](=O)[O-])c1O	.	.	.	/	.	.
CC(C)NC(=O)N(C)C[C@H]1Oc2cc(C3=CCCCC3)ccc2S(=O)(=O)N([C@@H](C)CO)C[C@@H]1C	.	/	/	/	.	.
C#CCn1c(S(=O)(=O)Cc2ccccc2Cl)nc(-c2ccccc2)c1-c1ccccc1	.	.	.	/	.	79
